Experimental data from ChEMBL document CHEMBL3044834, “Novel protoporphyrinogen oxidase inhibitors: 3H-pyrazolo[3,4-d][1,2,3]triazin-4-one derivatives” (J Agric Food Chem, 2008).

System: Digitaria sanguinalis
Assay: Herbicidal activity against Digitaria sanguinalis (hairy crabgrass) assessed as inhibition of fresh weed plant weight at 1500 g/ha using pre-emergence treatment protocol
Assay type: functional

| Compound | inhibition at 1500 g/ha |
| --- | --- |
| C=CCN1C(=O)COc2cc(F)c(-n3nnc4c(c(C(F)(F)F)nn4C)c3=O)cc21 | 0% |
| C=CCN1C(=O)COc2cc(F)c(-n3nnc4c(c(C)nn4C)c3=O)cc21 | 47.7% |
| CCOc1cc(-n2nnc3c(cnn3C)c2=O)c(F)cc1Cl | 0% |
| C#CCN1C(=O)COc2cc(F)c(-n3nnc4c(c(C)nn4C)c3=O)cc21 | 57% |
| C=CCOc1cc(-n2nnc3c(cnn3C)c2=O)c(F)cc1Cl | 0% |
| CCCCCOc1cc(-n2nnc3c(cnn3C)c2=O)c(F)cc1Cl | 0% |
| C#CCOc1cc(-n2nnc3c(cnn3C)c2=O)c(F)cc1Cl | 0% |
| Cn1ncc2c(=O)n(-c3cc(O)c(Cl)cc3F)nnc21 | 0% |
| C=CCOc1cc(-n2nnc3c(c(C)nn3C)c2=O)c(F)cc1Cl | 0% |
| Cn1ncc2c(=O)n(-c3cc(OCC#N)c(Cl)cc3F)nnc21 | 2.3% |

System: Amaranthus retroflexus
Assay: Herbicidal activity against Amaranthus retroflexus assessed as inhibition of fresh weed plant weight at 1500 g/ha using post-emergence treatment protocol
Assay type: functional
Procedure, shortened: (§1)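 Test compounds made up as emulsions by dissolving in 100 µL N,N-dimethylformamide, then adding a little Tween 20 and water. For post-emergence, weed seedlings at one leaf and one stem were sprayed at the same rates as the pre-emergence test. Fresh weight was recorded 15 days after treatment and expressed as percent inhibition versus controls. All treatments were run in triplicate.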

| Compound | inhibition at 1500 g/ha |
| --- | --- |
| C=CCN1C(=O)COc2cc(F)c(-n3nnc4c(c(C(F)(F)F)nn4C)c3=O)cc21 | 0% |
| C=CCN1C(=O)COc2cc(F)c(-n3nnc4c(c(C)nn4C)c3=O)cc21 | 0% |
| CCOc1cc(-n2nnc3c(cnn3C)c2=O)c(F)cc1Cl | 70.6% |
| C#CCN1C(=O)COc2cc(F)c(-n3nnc4c(c(C)nn4C)c3=O)cc21 | 0% |
| C=CCOc1cc(-n2nnc3c(cnn3C)c2=O)c(F)cc1Cl | 0% |
| CCCCCOc1cc(-n2nnc3c(cnn3C)c2=O)c(F)cc1Cl | 23.2% |
| C#CCOc1cc(-n2nnc3c(cnn3C)c2=O)c(F)cc1Cl | 0% |
| Cn1ncc2c(=O)n(-c3cc(O)c(Cl)cc3F)nnc21 | 25.1% |
| C=CCOc1cc(-n2nnc3c(c(C)nn3C)c2=O)c(F)cc1Cl | 14.7% |
| Cn1ncc2c(=O)n(-c3cc(OCC#N)c(Cl)cc3F)nnc21 | 100% |

System: Amaranthus retroflexus
Assay: Herbicidal activity against Amaranthus retroflexus assessed as inhibition of fresh weed plant weight at 1500 g/ha using pre-emergence treatment protocol
Assay type: functional

| Compound | inhibition at 1500 g/ha |
| --- | --- |
| C=CCN1C(=O)COc2cc(F)c(-n3nnc4c(c(C(F)(F)F)nn4C)c3=O)cc21 | 1.2% |
| C=CCN1C(=O)COc2cc(F)c(-n3nnc4c(c(C)nn4C)c3=O)cc21 | 50% |
| CCOc1cc(-n2nnc3c(cnn3C)c2=O)c(F)cc1Cl | 0% |
| C#CCN1C(=O)COc2cc(F)c(-n3nnc4c(c(C)nn4C)c3=O)cc21 | 30% |
| C=CCOc1cc(-n2nnc3c(cnn3C)c2=O)c(F)cc1Cl | 10.6% |
| CCCCCOc1cc(-n2nnc3c(cnn3C)c2=O)c(F)cc1Cl | 0% |
| C#CCOc1cc(-n2nnc3c(cnn3C)c2=O)c(F)cc1Cl | 0% |
| Cn1ncc2c(=O)n(-c3cc(O)c(Cl)cc3F)nnc21 | 23.7% |
| C=CCOc1cc(-n2nnc3c(c(C)nn3C)c2=O)c(F)cc1Cl | 0% |
| Cn1ncc2c(=O)n(-c3cc(OCC#N)c(Cl)cc3F)nnc21 | 40.5% |

System: Digitaria sanguinalis
Assay: Herbicidal activity against Digitaria sanguinalis (hairy crabgrass) assessed as inhibition of fresh weed plant weight at 1500 g/ha using post-emergence treatment protocol
Assay type: functional
Procedure, shortened: as §1

| Compound | inhibition at 1500 g/ha |
| --- | --- |
| C=CCN1C(=O)COc2cc(F)c(-n3nnc4c(c(C(F)(F)F)nn4C)c3=O)cc21 | 0% |
| C=CCN1C(=O)COc2cc(F)c(-n3nnc4c(c(C)nn4C)c3=O)cc21 | 0% |
| CCOc1cc(-n2nnc3c(cnn3C)c2=O)c(F)cc1Cl | 0% |
| C#CCN1C(=O)COc2cc(F)c(-n3nnc4c(c(C)nn4C)c3=O)cc21 | 0% |
| C=CCOc1cc(-n2nnc3c(cnn3C)c2=O)c(F)cc1Cl | 17.9% |
| CCCCCOc1cc(-n2nnc3c(cnn3C)c2=O)c(F)cc1Cl | 0% |
| C#CCOc1cc(-n2nnc3c(cnn3C)c2=O)c(F)cc1Cl | 19.6% |
| Cn1ncc2c(=O)n(-c3cc(O)c(Cl)cc3F)nnc21 | 9.2% |
| C=CCOc1cc(-n2nnc3c(c(C)nn3C)c2=O)c(F)cc1Cl | 16.6% |
| Cn1ncc2c(=O)n(-c3cc(OCC#N)c(Cl)cc3F)nnc21 | 0% |

System: Brassica rapa subsp. oleifera
Assay: Herbicidal activity against Brassica rapa subsp. oleifera assessed as inhibition of fresh weed plant weight at 1500 g/ha using post-emergence treatment protocol
Assay type: functional
Procedure, shortened: as §1

| Compound | inhibition at 1500 g/ha |
| --- | --- |
| C=CCN1C(=O)COc2cc(F)c(-n3nnc4c(c(C(F)(F)F)nn4C)c3=O)cc21 | 12% |
| C=CCN1C(=O)COc2cc(F)c(-n3nnc4c(c(C)nn4C)c3=O)cc21 | 0% |
| CCOc1cc(-n2nnc3c(cnn3C)c2=O)c(F)cc1Cl | 21.5% |
| C#CCN1C(=O)COc2cc(F)c(-n3nnc4c(c(C)nn4C)c3=O)cc21 | 0% |
| C=CCOc1cc(-n2nnc3c(cnn3C)c2=O)c(F)cc1Cl | 1.2% |
| CCCCCOc1cc(-n2nnc3c(cnn3C)c2=O)c(F)cc1Cl | 6.1% |
| C#CCOc1cc(-n2nnc3c(cnn3C)c2=O)c(F)cc1Cl | 9.2% |
| Cn1ncc2c(=O)n(-c3cc(O)c(Cl)cc3F)nnc21 | 27.9% |
| C=CCOc1cc(-n2nnc3c(c(C)nn3C)c2=O)c(F)cc1Cl | 7.5% |
| Cn1ncc2c(=O)n(-c3cc(OCC#N)c(Cl)cc3F)nnc21 | 31.3% |

System: Brassica rapa subsp. oleifera
Assay: Herbicidal activity against Brassica rapa subsp. oleifera assessed as inhibition of fresh weed plant weight at 1500 g/ha using pre-emergence treatment protocol
Assay type: functional

| Compound | inhibition at 1500 g/ha |
| --- | --- |
| C=CCN1C(=O)COc2cc(F)c(-n3nnc4c(c(C(F)(F)F)nn4C)c3=O)cc21 | 0% |
| C=CCN1C(=O)COc2cc(F)c(-n3nnc4c(c(C)nn4C)c3=O)cc21 | 34.6% |
| CCOc1cc(-n2nnc3c(cnn3C)c2=O)c(F)cc1Cl | 29.8% |
| C#CCN1C(=O)COc2cc(F)c(-n3nnc4c(c(C)nn4C)c3=O)cc21 | 44.4% |
| C=CCOc1cc(-n2nnc3c(cnn3C)c2=O)c(F)cc1Cl | 7.4% |
| CCCCCOc1cc(-n2nnc3c(cnn3C)c2=O)c(F)cc1Cl | 13.9% |
| C#CCOc1cc(-n2nnc3c(cnn3C)c2=O)c(F)cc1Cl | 12.7% |
| Cn1ncc2c(=O)n(-c3cc(O)c(Cl)cc3F)nnc21 | 0% |
| C=CCOc1cc(-n2nnc3c(c(C)nn3C)c2=O)c(F)cc1Cl | 7.8% |
| Cn1ncc2c(=O)n(-c3cc(OCC#N)c(Cl)cc3F)nnc21 | 0% |

System: Echinochloa crus-galli
Assay: Herbicidal activity against Echinochloa crus-galli (barnyard grass) assessed as inhibition of fresh weed plant weight at 1500 g/ha using pre-emergence treatment protocol
Assay type: functional

| Compound | inhibition at 1500 g/ha |
| --- | --- |
| C=CCN1C(=O)COc2cc(F)c(-n3nnc4c(c(C(F)(F)F)nn4C)c3=O)cc21 | 0% |
| C=CCN1C(=O)COc2cc(F)c(-n3nnc4c(c(C)nn4C)c3=O)cc21 | 22.3% |
| CCOc1cc(-n2nnc3c(cnn3C)c2=O)c(F)cc1Cl | 12.4% |
| C#CCN1C(=O)COc2cc(F)c(-n3nnc4c(c(C)nn4C)c3=O)cc21 | 15.8% |
| C=CCOc1cc(-n2nnc3c(cnn3C)c2=O)c(F)cc1Cl | 11% |
| CCCCCOc1cc(-n2nnc3c(cnn3C)c2=O)c(F)cc1Cl | 1.1% |
| C#CCOc1cc(-n2nnc3c(cnn3C)c2=O)c(F)cc1Cl | 0% |
| Cn1ncc2c(=O)n(-c3cc(O)c(Cl)cc3F)nnc21 | 3.5% |
| C=CCOc1cc(-n2nnc3c(c(C)nn3C)c2=O)c(F)cc1Cl | 17.2% |
| Cn1ncc2c(=O)n(-c3cc(OCC#N)c(Cl)cc3F)nnc21 | 17.5% |

System: Echinochloa crus-galli
Assay: Herbicidal activity against Echinochloa crus-galli (barnyard grass) assessed as inhibition of fresh weed plant weight at 1500 g/ha using post-emergence treatment protocol
Assay type: functional
Procedure, shortened: as §1

| Compound | inhibition at 1500 g/ha |
| --- | --- |
| C=CCN1C(=O)COc2cc(F)c(-n3nnc4c(c(C(F)(F)F)nn4C)c3=O)cc21 | 13.6% |
| C=CCN1C(=O)COc2cc(F)c(-n3nnc4c(c(C)nn4C)c3=O)cc21 | 0% |
| CCOc1cc(-n2nnc3c(cnn3C)c2=O)c(F)cc1Cl | 20.2% |
| C#CCN1C(=O)COc2cc(F)c(-n3nnc4c(c(C)nn4C)c3=O)cc21 | 0% |
| C=CCOc1cc(-n2nnc3c(cnn3C)c2=O)c(F)cc1Cl | 28% |
| CCCCCOc1cc(-n2nnc3c(cnn3C)c2=O)c(F)cc1Cl | 15.3% |
| C#CCOc1cc(-n2nnc3c(cnn3C)c2=O)c(F)cc1Cl | 20.8% |
| Cn1ncc2c(=O)n(-c3cc(O)c(Cl)cc3F)nnc21 | 13.2% |
| C=CCOc1cc(-n2nnc3c(c(C)nn3C)c2=O)c(F)cc1Cl | 21% |
| Cn1ncc2c(=O)n(-c3cc(OCC#N)c(Cl)cc3F)nnc21 | 32.6% |
